Reference: ChEMBL document CHEMBL1132483, “Fused bicyclic Gly-Asp beta-turn mimics with specific affinity for GPIIb-IIIa” (J Med Chem, 1999)
pIC50: −log10 of the molar value.

How the values were obtained:
[1] = species on record: Homo sapiens; assay: Concentration required to reduce ADP-induced platelet aggregation in platelet rich plasma by 50%.; type: functional
How it was run: (§1)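 Human platelet-rich plasma was incubated for 1 min with varying test concentrations or vehicle, then aggregation was triggered with ADP. The response was followed turbidimetrically. IC50 is the concentration cutting the aggregation response by 50%, averaged from at least two determinations, with average error ±16%.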

[2] = species on record: Homo sapiens; assay: Concentration required to reduce ADP-induced platelet aggregation in platelet rich plasma by 50%; type: functional; how it was run: as §1
[3] = biological target: Integrin alpha-IIb/beta-3 (Homo sapiens, UniProt P05106+P08514); assay: Inhibition of fibrinogen binding to purified human alpha IIb beta-3 integrin (GP IIb-IIIa); type: protein-complex assay
[4] = Cmax (ng /mL) value after oral administration of 10 mg/kg in guinea pig.; type: ADME, organism-based, Cavia porcellus; design: dose 10 mg/kg, route oral; conditions: in vivo
How it was run: (§2)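 Guinea pigs were fasted overnight and given a single 10 mg/kg oral gavage dose, formulated at 3 mg/mL in 50% poly(ethylene glycol) 300. Blood was drawn under isoflurane anesthesia into 3.8% trisodium citrate (9:1). Plasma was assayed by HPLC. AUC covers the 0-5 h time course, and Cmax is the peak plasma level.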

[5] = AUC (ng h/mL) value after oral administration of 10 mg/kg in guinea pig.; type: ADME, organism-based, Cavia porcellus; design: dose 10 mg/kg, route oral; conditions: plasma; how it was run: as §2
[6] = Cmax(ng /mL)values after oral administration of 10 mg/kg in guinea pig.; type: ADME, organism-based, Cavia porcellus; design: dose 10 mg/kg, route oral; conditions: in vivo; how it was run: as §2
[7] = AUC(ng h/mL)values after oral administration of 10 mg/kg in guinea pig.; type: ADME, organism-based, Cavia porcellus; design: dose 10 mg/kg, route oral; conditions: plasma; how it was run: as §2
[8] = Cmax(ng /mL)values after oral administration of 10 mg/kg in rat.; type: ADME, organism-based; design: dose 10 mg/kg, route oral; conditions: in vivo
How it was run: (§3)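 Rats were fasted overnight and dosed once by oral gavage at 10 mg/kg, in vehicle of 50% poly(ethylene glycol) 300 at 3 mg/mL. Blood was collected under isoflurane into 3.8% trisodium citrate (9:1), and plasma was prepared for HPLC analysis. AUC refers to the sampled time course.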

[9] = AUC(ng h/mL)values after oral administration of 10 mg/kg in rat.; type: ADME, organism-based; design: dose 10 mg/kg, route oral; conditions: plasma; how it was run: as §3

Integrin alpha-IIb/beta-3, sequence (P05106 27-788 limits assumed): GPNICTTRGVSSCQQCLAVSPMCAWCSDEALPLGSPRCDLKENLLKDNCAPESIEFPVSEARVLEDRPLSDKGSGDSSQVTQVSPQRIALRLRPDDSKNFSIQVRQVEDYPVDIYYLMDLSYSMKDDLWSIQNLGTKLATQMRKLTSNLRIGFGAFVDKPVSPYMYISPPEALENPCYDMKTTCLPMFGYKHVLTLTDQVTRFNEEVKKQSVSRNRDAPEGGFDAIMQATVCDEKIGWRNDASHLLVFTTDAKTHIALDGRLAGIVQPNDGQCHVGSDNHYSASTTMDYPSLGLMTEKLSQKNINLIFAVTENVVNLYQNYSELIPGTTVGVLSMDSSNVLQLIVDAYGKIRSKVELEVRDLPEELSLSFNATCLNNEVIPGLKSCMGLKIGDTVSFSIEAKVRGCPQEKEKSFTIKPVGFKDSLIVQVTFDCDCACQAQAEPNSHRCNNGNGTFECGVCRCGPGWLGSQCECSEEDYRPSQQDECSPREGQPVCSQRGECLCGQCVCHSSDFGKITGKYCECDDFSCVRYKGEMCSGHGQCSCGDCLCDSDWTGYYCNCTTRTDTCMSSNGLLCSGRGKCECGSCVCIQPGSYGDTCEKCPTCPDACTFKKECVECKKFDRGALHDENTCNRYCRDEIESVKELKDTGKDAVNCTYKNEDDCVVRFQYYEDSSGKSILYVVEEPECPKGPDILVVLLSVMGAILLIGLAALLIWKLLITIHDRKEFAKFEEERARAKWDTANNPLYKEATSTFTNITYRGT
Integrin alpha-IIb/beta-3, sequence (P08514 32-887 limits assumed): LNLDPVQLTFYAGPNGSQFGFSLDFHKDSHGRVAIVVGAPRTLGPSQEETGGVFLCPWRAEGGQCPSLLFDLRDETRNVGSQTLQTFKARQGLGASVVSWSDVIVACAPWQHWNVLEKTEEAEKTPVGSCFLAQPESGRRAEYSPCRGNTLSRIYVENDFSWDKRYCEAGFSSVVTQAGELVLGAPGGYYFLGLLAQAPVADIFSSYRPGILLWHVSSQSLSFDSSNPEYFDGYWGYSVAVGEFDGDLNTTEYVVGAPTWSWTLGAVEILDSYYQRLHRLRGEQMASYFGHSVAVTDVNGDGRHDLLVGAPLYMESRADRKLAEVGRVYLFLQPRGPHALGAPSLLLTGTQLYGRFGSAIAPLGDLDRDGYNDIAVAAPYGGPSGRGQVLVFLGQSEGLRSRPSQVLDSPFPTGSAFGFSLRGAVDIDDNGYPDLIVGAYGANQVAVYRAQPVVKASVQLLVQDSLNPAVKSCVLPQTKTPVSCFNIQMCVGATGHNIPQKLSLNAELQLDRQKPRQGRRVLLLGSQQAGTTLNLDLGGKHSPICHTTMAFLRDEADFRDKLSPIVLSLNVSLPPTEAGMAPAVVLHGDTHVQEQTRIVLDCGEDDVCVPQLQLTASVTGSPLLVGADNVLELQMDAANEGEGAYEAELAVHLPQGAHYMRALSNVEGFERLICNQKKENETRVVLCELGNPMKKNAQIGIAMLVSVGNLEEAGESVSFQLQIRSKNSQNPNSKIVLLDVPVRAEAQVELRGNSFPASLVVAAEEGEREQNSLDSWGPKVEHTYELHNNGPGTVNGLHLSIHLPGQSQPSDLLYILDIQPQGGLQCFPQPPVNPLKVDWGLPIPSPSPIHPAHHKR
Integrin alpha-IIb/beta-3, sequence (P08514 891-1039 limits assumed): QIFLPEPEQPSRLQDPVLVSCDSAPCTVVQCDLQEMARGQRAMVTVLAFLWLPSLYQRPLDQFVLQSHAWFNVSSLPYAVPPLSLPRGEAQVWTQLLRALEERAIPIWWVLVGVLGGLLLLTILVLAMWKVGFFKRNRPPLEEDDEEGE

For N=C(N)c1ccc(C(=O)Nc2ccc3c(c2)CCC(CC(=O)O)C3=O)cc1 (stereo unspecified), which IC50 [1] is on record?
Its IC50 is 0.02 µg/mL.

And the pIC50 [2]?
The pIC50 was 7.22.

With N=C(N)c1ccc(COc2ccc3c(=O)n(CC(=O)O)ccc3c2)cc1 as the compound, how does the pIC50 [3] read?
Its pIC50 is 5.38.

What does the source list for N=C(N)c1ccc(COc2ccc3c(c2)CCC(CC(=O)O)O3)cc1 (stereo unspecified)?
pIC50 [2]: 5.60; pIC50 [3]: 7.41

For CCOC(=O)Cn1ccc2cc(NC(=O)c3ccc(C(=N)N)cc3)ccc2c1=O, which Cmax [4] is on record?
The Cmax was 177 ng/mL.

And the AUC [5]?
The AUC was 543 ng·h/mL.

With CCOC(=O)Cc1cc2ccc(NC(=O)c3ccc(C(=N)N)cc3)cc2cn1 as the compound, how does the Cmax [4] read?
Its Cmax is 469 ng/mL.

And the AUC [5]?
The AUC was 1580 ng·h/mL.

With N=C(N)c1ccc(COc2ccc3c(c2)CN(CC(=O)O)C3=O)cc1 as the compound, how does the pIC50 [3] read?
Its pIC50 is 5.92.

With N=C(N)c1ccc(C(=O)Nc2ccc3c(c2)CCC(CC(=O)O)C3)cc1 (stereo unspecified) as the compound, how does the Cmax [6] read?
Its Cmax is 252 ng/mL.

What about the AUC [7] of the same compound?
The AUC was 903 ng·h/mL.

And the pIC50 [1]?
Its pIC50 is 6.72.

What about the IC50 [2] of the same compound?
The IC50 was 0.067 µg/mL.

With CCOC(=O)CC1CCc2cc(NC(=O)c3ccc(C(=N)N)cc3)ccc2C1 (stereo unspecified) as the compound, how does the Cmax [6] read?
The Cmax was 1170 ng/mL.

And the Cmax [8]?
Its Cmax is 5060 ng/mL.

What about the AUC [7] of the same compound?
The AUC was 3700 ng·h/mL.

And the AUC [9]?
The AUC was 15900 ng·h/mL.

With N=C(N)c1ccc(COc2ccc(C(=O)NCC(=O)O)cc2)cc1 as the compound, how does the pIC50 [3] read?
The pIC50 was 5.30.

With N=C(N)c1ccc(COc2ccc3c(c2)CC(=O)N(CC(=O)O)C3)cc1 as the compound, how does the pIC50 [3] read?
The pIC50 was 5.24.

For N=C(N)c1ccc(C(=O)Nc2ccc3c(c2)CCN(CC(=O)O)C3)cc1, which IC50 [1] is on record?
Its IC50 is 0.06 µg/mL.

What about the pIC50 [2] of the same compound?
The pIC50 was 6.77.

Which Cmax [8] does the source give for CCOC(=O)CC1CCc2cc(NC(=O)c3ccc(C(=N)N)cc3)ccc2O1 (stereo unspecified) here?
The Cmax was 4850 ng/mL.

And the AUC [9]?
The AUC was 14800 ng·h/mL.

Which Cmax [6] does the source give for CCOC(=O)CC1CCc2cc(NC(=O)c3ccc(C(=N)N)cc3)ccc2C1=O (stereo unspecified) here?
The Cmax was 1150 ng/mL.

What about the Cmax [8] of the same compound?
Its Cmax is 3630 ng/mL.

What about the AUC [7] of the same compound?
Its AUC is 3990 ng·h/mL.

What about the AUC [9] of the same compound?
The AUC was 11200 ng·h/mL.

Which Cmax [6] does the source give for N=C(N)c1ccc(C(=O)Nc2ccc3c(c2)CCN(CC(=O)O)C3=O)cc1 here?
The Cmax was 126 ng/mL.

And the AUC [7]?
The AUC was 400 ng·h/mL.

And the pIC50 [1]?
Its pIC50 is 7.05.

And the IC50 [2]?
The IC50 was 0.032 µg/mL.

Which results are given for N=C(N)c1ccc(C(=O)Nc2ccc3c(c2)CCC(CC(=O)O)O3)cc1 (stereo unspecified)?
IC50 [1]: 0.027 µg/mL; pIC50 [2]: 6.72; pIC50 [3]: 8.70

With N=C(N)c1ccc(COc2ccc3c(c2)CCCN(CC(=O)O)C3=O)cc1 as the compound, how does the pIC50 [3] read?
The pIC50 was 6.22.

With N=C(N)c1ccc(COc2ccc3c(c2)CCC(CC(=O)O)C3=O)cc1 (stereo unspecified) as the compound, how does the pIC50 [2] read?
The pIC50 was 6.35.

What about the pIC50 [3] of the same compound?
Its pIC50 is 7.57.

With N=C(N)c1ccc(COc2ccc3c(c2)CCC(CC(=O)O)C3)cc1 (stereo unspecified) as the compound, how does the pIC50 [2] read?
Its pIC50 is 4.48.

And the pIC50 [3]?
Its pIC50 is 6.59.

With N=C(N)c1ccc(COc2ccc3c(c2)CCN(CC(=O)O)C3)cc1 as the compound, how does the pIC50 [2] read?
The pIC50 was 6.48.
